Converted amounts (≈) assume the structure as drawn.
Columns and labels:
[1] = Selectivity index, ratio of IC50 for cytotoxicity against HUVEC cells to IC50 for antiplasmodial activity against chloroquine-sensitive Plasmodium falciparum 3D7; type: toxicity, cell-based; details: human, read-out: Ratio IC50
[2] = Cytotoxicity against HUVEC cells assessed as inhibition of cell growth incubated for 48 hrs by fluorescence based assay; type: toxicity; details: human
Summary of the method: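 HUVEC in EGM-2, at most 10 passages, seeded at 2.5 × 10⁴ cells/well and grown 24 h at 37 °C. Six 2-fold concentrations in triplicate (DMSO max 0.5%) for 48 h. PrestoBlue for 2–3 h, fluorescence 560–590 nm, growth compared with untreated cells. n = 3 separate tests.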

[3] = Hemolytic activity in RBC (unknown origin) assessed as hemolysis at 100 ug/ml incubated for 1 hrs by absorbance based microplate reader analysis relative to control; type: toxicity, cell-based, Erythrocyte; details: red blood cells, at 100 µg/mL, read-out: Activity
Summary of the method: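 Human A⁺/O⁺ RBC, 10% v/v in PBS, exposed to compound at 100 μg mL⁻¹ final (DMSO < 1%), in duplicate, stirred 1 h at RT. Centrifuged, supernatant OD₅₅₀ read. % lysis = (sample − PBS)/(1% Triton X-100 − PBS) × 100.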

[4] = tested on: Plasmodium falciparum; test: Antiplasmodial activity against chloroquine-sensitive Plasmodium falciparum 3D7 assessed as intraerythrocytic growth inhibition; type: functional, organism-based
Summary of the method: (§1)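 Asexual intraerythrocytic P. falciparum cultured at 37 °C in RPMI with glucose, hypoxanthine, gentamycin and 10% pooled human A+/O+ serum. DMSO stocks of 5–10 mg mL⁻¹ diluted in RPMI, final DMSO at most 1%. Eight two-fold dilutions tested in three consecutive assays. Growth read as Plasmodium lactate dehydrogenase activity at 650 nm against parasitized RBC (100%) and free RBC (0%). IC50 in triplicate; artemisinin and quinine as controls.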

[5] = tested on: Plasmodium falciparum; test: Antiplasmodial activity against chloroquine-resistant Plasmodium falciparum FcB1 assessed as intraerythrocytic growth inhibition; type: functional, organism-based; summary of the method: as §1
[6] = tested on: Plasmodium falciparum; test: Antiplasmodial activity against multidrug-resistant Plasmodium falciparum W2 assessed as intraerythrocytic growth inhibition; type: functional, organism-based; summary of the method: as §1
[7] = Aqueous solubility of compound assessed as Cmax incubated for 3 days by UV spectrophotometer based shake-flask method; type: physicochemical; details: water (aqueous); time 3 day; read-out: Cmax
Summary of the method: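 Shake-flask: excess solid stirred overnight in MilliQ water at RT (~25 °C), filtered 0.45 μm, diluted, absorbance read at the λmax from a UV scan. Quantified against a 3-point calibration curve (R² > 0.95). Fresh saturated solutions were made on 3 consecutive days.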

[8] = Toxicity in zebrafish embryos assessed as survival at highest concentration measured for 3 days relative to control; design: species or system Danio rerio; details: in vivo, time 3 day, read-out: Activity
Summary of the method: (§2)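 Zebrafish embryos were synchronized 24 h after collection and kept at 28 °C with chorion intact, 20 per condition in duplicate. They were exposed to 100, 50, 25 or 10 μg mL⁻¹ from 100 mg mL⁻¹ DMSO stocks (final DMSO under 0.1%), with medium renewed daily for 3 days. Aspect, hatching and mortality were followed to 96 hpf against 30 control embryos in water with 0.1% DMSO.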

[9] = Toxicity in zebrafish embryos assessed as reduction in brain size at 10 to 100 ug/ml measured for 3 days; type: tissue-based, Danio rerio; details: in vivo, 72 h, dose 10-100 µg/ml, time 3 day
[10] = Toxicity in zebrafish embryos assessed as brain misshape at 10 to 100 ug/ml measured for 3 days; type: tissue-based, Danio rerio; details: in vivo, 72 h, dose 10-100 µg/ml, time 3 day
[11] = Toxicity in zebrafish embryos assessed as modified heart rate at 10 to 100 ug/ml measured for 3 days; design: species or system Danio rerio; details: in vivo, 72 h, dose 10-100 µg/ml, time 3 day
[12] = Toxicity in zebrafish embryos assessed as reduction in egg hatching measured for 72 hrs; design: species or system Danio rerio; details: in vivo, dose 10-100 µg/ml
[13] = Toxicity in zebrafish embryos assessed as reduction in egg hatching at 10 to 100 ug/ml measured 5 days post fertilization; design: species or system Danio rerio; details: in vivo, 120 h, dose 10-100 µg/ml, time 5 day
[14] = Toxicity in zebrafish embryo assessed as developmental defects at 10 to 100 ug/ml measured 24 hrs post fertilization; design: species or system Danio rerio; details: in vivo, dose 10-100 µg/ml
[15] = Toxicity in zebrafish embryo assessed as survival at 10 to 100 ug/ml measured 24 hrs post fertilization relative to control; design: species or system Danio rerio; details: in vivo, at 10 to 100 µg/mL, dose 10-100 µg/ml, read-out: Activity; summary of the method: as §2
[16] = Toxicity in zebrafish embryos assessed as egg hatching at 10 to 100 ug/ml measured for 72 hrs relative to control; type: tissue-based, Danio rerio; details: in vivo, at 10 to 100 µg/mL, dose 10-100 µg/ml

SMILES | selectivity ratio [1] | IC50 at 48 h [2] [µM] | hemolysis at 1 h, 100 ug/ml [3] [%] | IC50 [4] [µM] | IC50 [5] [µM] | IC50 [6] [µM] | solubility thermodynamic at 72 h [7] [µM] | survival at 72 h [8] [%] | Activity [9] | Activity [10] | Activity [11] | Activity [12] | Activity [13] | Activity [14] | survival at 24 h [15] [%] | Activity [16] [%]
O=C(Nc1ccc(OC(=O)c2cc(O)c(O)c(O)c2)cc1)c1cc(O)c(O)c(O)c1 | > 13 | > 121 | < 1 | 3.9 | 3.1 | 2.9 | 66 (≈ 27.3 µg/mL) |  |  |  |  |  |  |  |  | 
O=C(OCCCOC(=O)c1cc(O)c(OCCO)c(O)c1)c1cc(O)c(O)c(O)c1 | > 14 | > 118 | < 1 | 20 | 4.3 | 7.6 |  |  |  |  |  |  |  |  |  | 
COCOc1cc(C(=O)OCCCOC(=O)c2cc(OCOC)c(OCc3ccccc3)c(OCOC)c2)cc(OCOC)c1OCc1ccccc1 |  |  | < 1 | 4.5 |  |  | 3 (≈ 2.21 µg/mL) |  |  |  |  |  |  |  |  | 
COCOc1cc(C(=O)OCCCOC(=O)c2cc(OCOC)c(OCc3ccc4ccccc4c3)c(OCOC)c2)cc(OCOC)c1OCc1ccccc1 |  |  | < 1 | 21 |  |  |  |  |  |  |  |  |  |  |  | 
O=C(OCCCOC(=O)c1cc(O)c(OCCOCc2ccccc2)c(O)c1)c1cc(O)c(OCCOCc2ccccc2)c(O)c1 | 5 | 15 | < 1 | 3.2 |  |  |  |  |  |  |  |  |  |  |  | 
C=C[C@H]1CN2CC[C@H]1C[C@H]2[C@H](O)c1ccnc2ccc(OC)cc12 [QUININE] |  |  | < 1 | 0.6 |  |  |  |  |  |  |  |  |  |  |  | 
C[C@@H]1CC[C@H]2[C@@H](C)C(=O)O[C@@H]3O[C@@]4(C)CC[C@@H]1[C@]32OO4 [ARTEMISININ] |  |  | < 1 | 0.013 | 17 |  |  |  |  |  |  |  |  |  |  | 
O=C(NCCCOC(=O)c1cc(O)c(O)c(O)c1)c1cc(O)c(O)c(O)c1 | 11 | 59 | < 1 | 6.3 | 4.7 | 6.8 | 2100 (≈ 797 µg/mL) | > 90 | Non-Toxic | Non-Toxic | Non-Toxic | Dose-Dependent Effect | Toxic | Non-Toxic | > 95 | 
O=C(OCCCOC(=O)c1cc(O)c(O)c(O)c1)c1cc(O)cc(O)c1 | > 21 |  | < 1 | 4.6 | 3.8 | 3.6 | 1200 (≈ 437 µg/mL) |  |  |  |  |  |  |  |  | 
O=C(OCCCOC(=O)c1ccc(O)c(O)c1)c1ccc(O)c(O)c1 | > 42 | > 144 | < 1 | 9 |  |  | 33 (≈ 11.5 µg/mL) |  |  |  |  |  |  |  |  | 
O=C(OCCCOC(=O)c1cc(O)c(OCc2ccc3ccccc3c2)c(O)c1)c1cc(O)c(OCc2ccccc2)c(O)c1 | 5 | 6.9 | < 1 | 0.9 | 0.9 | 0.4 |  |  |  |  |  |  |  |  |  | 
O=C(OCCCOC(=O)c1cc(O)c(O)c(O)c1)c1ccc(O)c(O)c1 | 41 | 84 | < 1 | 5.5 | 4.9 | 7.6 | 280 (≈ 102 µg/mL) |  |  |  |  |  |  |  |  | 
O=C(OCCCOC(=O)c1cc(O)c(OCc2ccc3ccccc3c2)c(O)c1)c1cc(O)c(OCc2ccc3ccccc3c2)c(O)c1 | 2.4 | 9.7 | < 1 | 4 | 1.1 | 1.8 |  |  |  |  |  |  |  |  |  | 
O=C(OCCCOC(=O)c1cc(O)c(O)c(O)c1)c1ccccc1 | 3 | 78 | < 1 | 27 | 11 | 13 | 600 (≈ 199 µg/mL) |  |  |  |  |  |  |  |  | 
O=C(Nc1cccc(OC(=O)c2cc(O)c(O)c(O)c2)c1)c1cc(O)c(O)c(O)c1 | 6 | 54 | < 1 | 2.1 | 3.7 | 3.4 | 300 (≈ 124 µg/mL) |  |  |  |  |  |  |  |  | 
O=C(OCCOC(=O)c1cc(O)c(O)c(O)c1)c1cc(O)c(O)c(O)c1 | 19 | 69 | < 1 | 3.7 | 3.7 | 6.7 | 430 (≈ 157 µg/mL) | > 90 | Non-Toxic | Non-Toxic | Non-Toxic |  |  | Non-Toxic | > 95 | 100
O=C(OCCCCOC(=O)c1cc(O)c(O)c(O)c1)c1cc(O)c(O)c(O)c1 | > 35 | > 127 | < 1 | 3.7 | 5.7 | 5 | 150 (≈ 59.1 µg/mL) | > 90 | Non-Toxic | Non-Toxic | Non-Toxic |  |  | Non-Toxic | > 95 | 100
O=C(OCCCOC(=O)c1ccccc1)c1ccccc1 |  |  | < 1 | > 352 |  |  | 7 (≈ 1.99 µg/mL) |  |  |  |  |  |  |  |  | 

Reference: ChEMBL document CHEMBL5252676, “Dimeric polyphenols to pave the way for new antimalarial drugs” (RSC Med Chem, 2023)
